Calls of active or inactive are those of the source. The calls are words filed in the database; no cut-off is given here.
Key:
Osteoblast [1] = assay: Effect on matrix metalloprotease 10 gene expression in rat primary osteoblast cells assessed as expression ratio of treated to untreated control by microarray analysis; format: functional
Summary of the method: (§1)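 Resveratrol-treated and vehicle-treated primary osteoblasts were profiled on a mouse osteogenesis-focused cDNA array (GEArray Q series) built to track gene expression during osteogenic differentiation. Each gene's signal in treated cells was expressed as a ratio to untreated control.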

Osteoblast [2] = assay: Effect on bone morphogenetic protein 8b gene expression in rat primary osteoblast cells assessed as expression ratio of treated to untreated control by microarray analysis; format: functional
Rattus norvegicus = assay: Antiapoptotic activity against osteoblasts in ovariectomized Wistar rat at 10 mg/kg after 10 weeks; format: functional, organism-based; design: dose 10 mg/kg
Summary of the method: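 After 10 weeks, lumbar vertebrae were removed. Apoptotic osteoblasts were detected by TUNEL staining (Klenow FragEL) in undecalcified, plastic-embedded sections. Values are means ± S.D.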

MDA-MB-231 [3] = assay: Antitumor activity against human MDA-MB-231 cells xenografted in SCID mouse orthotropic model assessed as inhibition of 17beta estradiol-induced tumor weight at 10 mg/kg for 2 days; format: functional; design: scale not given: the % may be the effect or the level left
Summary of the method: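 Tumor cells were inoculated orthotopically into the mammary fat pad of 6-week-old female SCID mice. […] Tumor volume was calculated as LW2/2. Tumor formation was scored as mice with tumors per total (20 per group), and tumor weight as mean ± S.D. Groups were compared by one-way ANOVA with LSD post-hoc comparisons.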

Osteoblast [4] = assay: Effect on platelet derived growth factor alpha gene expression in rat primary osteoblast cells assessed as expression ratio of treated to untreated control by microarray analysis; format: functional; summary of the method: as §1
MDA-MB-231 [5] = assay: Reversal of induction of FOXO3a nuclear accumulation in human MDA-MB-231 cells transfected with constitutively activated Akt mutant; format: functional, cell-based
MC3T3-E1 = assay: Inhibition of antiapoptotic activity in mouse MC3T3-E1 cells at 1 uM after 48 hrs in presence of noggin; format: functional, cell-based

Oc1ccc(/C=C/c2cc(O)cc(O)c2)cc1 [RESVERATROL]
Ratio (Osteoblast [1]): 1
Ratio (Osteoblast [2]): 1.82
Activity (Rattus norvegicus): Active
Activity (MDA-MB-231 [3]): 43.6%
Ratio (Osteoblast [4]): 4.34
Activity (MDA-MB-231 [5]): Active
Activity (MC3T3-E1): Active
